For assay [1], the target named is T1, Nitric oxide synthase 1 (Homo sapiens, UniProt P29475). As to the kind of experiment: Inhibition of NOS1.
Assay [2] has as its target Nitric oxide synthase, inducible (Rattus norvegicus) (UniProt Q06518). As to the kind of experiment: Inhibition of Wistar rat NOS2 assessed as L-[3H]citrulline formation at 1 mM by liquid scintillation counting relative to control in presence of EDTA. The method in brief:
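NOS-II source: lung homogenate (0.1 g/mL, Tris/DTT/protease inhibitors, pH 7.6, 2500g supernatant) from male Wistar rats 6 h after iv LPS 10 mg/kg in saline. 10 µL sample incubated 30 min at 37 °C with 10 µM L-arginine plus 40 nM L-3H-arginine, H4-biopterin, FAD, CaCl2, 10 mM EDTA; NADPH started reaction. Compound 1 mM; three experiments in triplicate; mean ± SEM.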

Assay [3] concerns the target Nitric oxide synthase, inducible (Homo sapiens, UniProt P35228). Briefly: Inhibition of NOS2. The method in brief: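 NOS-II source was lung homogenate (2500g supernatant) from male Wistar rats killed 6 h after iv LPS 10 mg/kg. Incubation ran 30 min at 37 °C, pH 7.6, with 10 µM L-arginine, 40 nM L-3H-arginine, cofactors and 0.75 mM NADPH, plus 10 mM EDTA to exclude NOS-I. Read-out was 3H-citrulline formed. Compounds were tested at 1 mM, or 0.1–1 mM for dose-response, in three experiments run in triplicate.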

Assay [4] has as its target T1, Nitric oxide synthase 1. Briefly: Inhibition of recombinant NOS1 assessed as citrulline formation.
The target of assay [5] is Nitric oxide synthase, inducible (Rattus norvegicus) (UniProt Q06518). Briefly: Inhibition of Wistar rat NOS2 assessed as enzyme activity at 0.1 mM by liquid scintillation counting relative to control in presence of EDTA. Further details: scale not given: the % may be the effect or the level left. The method in brief:
(§1)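 Lung homogenate (0.1 g/mL, pH 7.6 Tris with protease inhibitors, 2500g supernatant) from male Wistar rats given 10 mg/kg LPS iv in saline 6 h before. L-3H-arginine (40 nM, plus 10 µM L-arginine) to L-3H-citrulline conversion, 0.75 mM NADPH, 30 min at 37 °C, 10 mM EDTA. Compound at 0.1, 0.5 or 1 mM. Three experiments in triplicate.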

The target is the same in assay [6]. As to the kind of experiment: Inhibition of Wistar rat NOS2 assessed as enzyme activity at 1 mM by liquid scintillation counting relative to control in presence of EDTA. The arrangement: scale not given: the % may be the effect or the level left. The method in brief: as §1
Assay [7] shares this target. As to the kind of experiment: Inhibition of Wistar rat NOS2 assessed as enzyme activity at 0.5 mM by liquid scintillation counting relative to control in presence of EDTA. Further details: scale not given: the % may be the effect or the level left. The procedure, abridged:
as §1

The target is the same in assay [8]. Briefly: Inhibition of Wistar rat NOS2 assessed as L-[3H]citrulline formation by liquid scintillation counting relative to control in presence of EDTA. The procedure, abridged: as §1

Nitric oxide synthase, inducible (Rattus norvegicus), sequence (Q06518 whole entry): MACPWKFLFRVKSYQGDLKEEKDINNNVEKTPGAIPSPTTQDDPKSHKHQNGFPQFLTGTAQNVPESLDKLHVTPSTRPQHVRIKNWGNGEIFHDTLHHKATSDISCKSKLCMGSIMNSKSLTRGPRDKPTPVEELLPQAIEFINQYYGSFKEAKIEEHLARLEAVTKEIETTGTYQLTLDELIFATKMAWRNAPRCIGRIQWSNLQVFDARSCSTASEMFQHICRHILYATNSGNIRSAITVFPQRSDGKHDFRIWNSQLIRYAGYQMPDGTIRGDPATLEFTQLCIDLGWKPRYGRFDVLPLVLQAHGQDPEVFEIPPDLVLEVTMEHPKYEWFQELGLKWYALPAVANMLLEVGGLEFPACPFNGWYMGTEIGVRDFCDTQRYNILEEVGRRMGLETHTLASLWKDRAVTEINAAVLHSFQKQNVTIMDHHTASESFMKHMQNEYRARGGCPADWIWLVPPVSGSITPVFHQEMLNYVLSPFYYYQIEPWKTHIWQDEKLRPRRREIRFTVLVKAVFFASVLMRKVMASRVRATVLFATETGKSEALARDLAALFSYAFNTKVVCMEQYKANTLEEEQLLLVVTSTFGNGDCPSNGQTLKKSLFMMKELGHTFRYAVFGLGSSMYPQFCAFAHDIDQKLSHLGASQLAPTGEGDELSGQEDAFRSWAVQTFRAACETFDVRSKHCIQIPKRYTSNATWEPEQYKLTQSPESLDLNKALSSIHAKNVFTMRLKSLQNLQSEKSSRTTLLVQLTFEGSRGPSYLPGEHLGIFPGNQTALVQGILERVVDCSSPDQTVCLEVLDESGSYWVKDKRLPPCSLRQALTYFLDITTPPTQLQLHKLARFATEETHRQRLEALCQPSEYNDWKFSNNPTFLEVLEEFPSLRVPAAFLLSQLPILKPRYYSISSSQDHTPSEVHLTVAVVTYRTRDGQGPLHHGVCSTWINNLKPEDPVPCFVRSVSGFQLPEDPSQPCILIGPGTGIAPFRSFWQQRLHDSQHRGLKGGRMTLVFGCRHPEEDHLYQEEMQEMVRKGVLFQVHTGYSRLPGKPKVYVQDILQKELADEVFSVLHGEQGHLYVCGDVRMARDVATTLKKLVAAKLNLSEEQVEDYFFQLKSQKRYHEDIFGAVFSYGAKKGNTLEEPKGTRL
T1 sequence (P29475 whole entry): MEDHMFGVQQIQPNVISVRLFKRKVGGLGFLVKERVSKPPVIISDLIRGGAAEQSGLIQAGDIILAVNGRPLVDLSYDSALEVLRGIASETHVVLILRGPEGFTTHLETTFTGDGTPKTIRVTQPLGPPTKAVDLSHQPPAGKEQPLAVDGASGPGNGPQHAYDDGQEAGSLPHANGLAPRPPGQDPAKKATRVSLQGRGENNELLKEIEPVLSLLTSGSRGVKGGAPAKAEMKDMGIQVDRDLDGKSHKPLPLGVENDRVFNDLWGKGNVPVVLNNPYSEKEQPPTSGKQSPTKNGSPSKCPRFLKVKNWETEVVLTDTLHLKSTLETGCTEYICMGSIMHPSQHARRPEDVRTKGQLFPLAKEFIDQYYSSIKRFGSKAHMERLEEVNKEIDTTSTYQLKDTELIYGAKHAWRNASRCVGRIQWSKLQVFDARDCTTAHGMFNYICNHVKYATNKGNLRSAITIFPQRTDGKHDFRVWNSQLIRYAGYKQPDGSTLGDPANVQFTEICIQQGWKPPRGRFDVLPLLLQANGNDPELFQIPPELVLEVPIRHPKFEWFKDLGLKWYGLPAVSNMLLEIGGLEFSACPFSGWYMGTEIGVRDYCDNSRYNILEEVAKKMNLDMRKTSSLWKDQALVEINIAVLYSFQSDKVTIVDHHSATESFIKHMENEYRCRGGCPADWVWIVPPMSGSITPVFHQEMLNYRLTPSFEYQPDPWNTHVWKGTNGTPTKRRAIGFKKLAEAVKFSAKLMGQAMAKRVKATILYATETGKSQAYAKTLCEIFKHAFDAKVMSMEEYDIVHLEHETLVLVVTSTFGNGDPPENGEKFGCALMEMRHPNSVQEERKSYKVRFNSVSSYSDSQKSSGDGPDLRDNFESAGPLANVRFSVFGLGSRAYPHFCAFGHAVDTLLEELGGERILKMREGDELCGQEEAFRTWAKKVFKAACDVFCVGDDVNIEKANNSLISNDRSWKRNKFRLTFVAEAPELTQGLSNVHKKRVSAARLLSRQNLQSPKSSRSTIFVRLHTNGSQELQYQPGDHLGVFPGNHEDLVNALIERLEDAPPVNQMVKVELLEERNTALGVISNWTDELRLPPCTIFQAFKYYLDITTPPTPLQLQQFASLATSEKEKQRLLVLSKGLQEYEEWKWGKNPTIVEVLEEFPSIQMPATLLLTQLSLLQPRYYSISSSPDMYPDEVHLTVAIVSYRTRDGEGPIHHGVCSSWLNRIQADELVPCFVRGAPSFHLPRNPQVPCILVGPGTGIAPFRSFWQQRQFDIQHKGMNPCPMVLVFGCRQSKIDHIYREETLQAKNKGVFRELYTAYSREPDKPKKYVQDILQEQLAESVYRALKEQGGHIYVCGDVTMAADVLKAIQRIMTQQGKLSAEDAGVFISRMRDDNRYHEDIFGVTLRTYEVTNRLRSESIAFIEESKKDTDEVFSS
Nitric oxide synthase, inducible, sequence (P35228 whole entry): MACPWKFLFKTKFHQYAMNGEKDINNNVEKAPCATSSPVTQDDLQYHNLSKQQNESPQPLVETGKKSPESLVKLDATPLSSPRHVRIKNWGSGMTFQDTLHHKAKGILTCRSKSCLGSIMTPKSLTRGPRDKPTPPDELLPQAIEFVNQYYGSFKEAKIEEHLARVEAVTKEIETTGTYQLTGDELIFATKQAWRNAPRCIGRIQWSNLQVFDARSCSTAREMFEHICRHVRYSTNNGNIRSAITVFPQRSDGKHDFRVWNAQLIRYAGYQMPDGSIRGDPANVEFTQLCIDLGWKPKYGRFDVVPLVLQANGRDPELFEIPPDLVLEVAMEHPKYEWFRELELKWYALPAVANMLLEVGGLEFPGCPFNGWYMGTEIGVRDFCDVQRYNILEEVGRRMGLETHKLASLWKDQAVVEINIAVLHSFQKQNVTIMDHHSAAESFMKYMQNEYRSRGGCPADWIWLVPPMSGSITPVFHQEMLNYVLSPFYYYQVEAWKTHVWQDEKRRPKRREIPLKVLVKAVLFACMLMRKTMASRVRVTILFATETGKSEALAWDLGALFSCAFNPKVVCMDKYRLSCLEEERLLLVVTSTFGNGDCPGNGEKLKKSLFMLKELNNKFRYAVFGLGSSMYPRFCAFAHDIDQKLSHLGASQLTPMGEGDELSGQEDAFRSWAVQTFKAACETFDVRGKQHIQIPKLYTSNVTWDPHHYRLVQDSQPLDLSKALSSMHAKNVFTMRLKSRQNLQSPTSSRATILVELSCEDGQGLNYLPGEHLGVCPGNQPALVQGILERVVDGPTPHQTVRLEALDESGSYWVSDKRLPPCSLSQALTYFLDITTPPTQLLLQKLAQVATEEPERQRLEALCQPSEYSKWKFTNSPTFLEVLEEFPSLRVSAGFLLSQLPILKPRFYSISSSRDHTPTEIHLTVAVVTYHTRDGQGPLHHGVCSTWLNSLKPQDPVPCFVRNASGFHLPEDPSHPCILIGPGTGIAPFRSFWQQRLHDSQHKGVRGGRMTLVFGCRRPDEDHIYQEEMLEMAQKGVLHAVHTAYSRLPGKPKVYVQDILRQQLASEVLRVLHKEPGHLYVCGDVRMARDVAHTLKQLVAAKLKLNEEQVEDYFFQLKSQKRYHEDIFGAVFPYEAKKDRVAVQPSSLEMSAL

For `Brc1cccc2cn[nH]c12`, the half-inhibitory concentration (IC50) (commonly the midpoint of a concentration-inhibition curve) against Nitric oxide synthase 1 [1] was 14 µM.
As for `Cn1cc2cccc([N+](=O)[O-])c2n1`, the inhibition (usually the share of the control response that was lost under treatment) in assay [2] is 36%.
`O=[N+]([O-])c1ccc2[nH]ncc2c1` had a 50% inhibitory concentration (IC50) against Nitric oxide synthase 1 [1] of 47 µM.
As to `CC1(C)CC(=O)c2cn[nH]c2C1`, the inhibition in assay [2] was 2%.
For `CC12CCC(C3C=NN=C31)C2(C)C` (racemic), in assay [2], the inhibition was 20%.
Regarding `O=[N+]([O-])c1cccc2cn[nH]c12` [7-NITROINDAZOLE], the inhibition in assay [2] stood at 84%. Besides, the IC50 in assay [3] turned out to be 5.8 µM.
Take `Cn1ncc2cccc([N+](=O)[O-])c21`: the inhibition in assay [2] came to 25%.
As for `O=C1CCCc2[nH]ncc21`, the inhibition in assay [2] was 23%.
Regarding `Nc1ccc2[nH]ncc2c1`, at Nitric oxide synthase 1 [4], the IC50 is above 1000 µM.
On to `Cc1n[nH]c2c1C(=O)CCC2`, for which the inhibition in assay [2] amounted to 4%.
As for `Clc1n[nH]c2ccccc12`, on Nitric oxide synthase 1 [4], the IC50 turned out to be 100 µM.
The molecule `Brc1ccc2cn[nH]c2c1` registered an IC50 on Nitric oxide synthase 1 [1] of 4.3 µM.
As for `Oc1n[nH]c2c(F)c(F)c(F)c(F)c12`, the inhibition in assay [2] was 6%.
Regarding `O=c1[nH][nH]c2ccccc12`, on Nitric oxide synthase 1 [4], the IC50 is above 1000 µM.
In the case of `Clc1ccc2cn[nH]c2c1`, the IC50 on Nitric oxide synthase 1 [1] is 22 µM.
Molecule `Clc1cccc2cn[nH]c12` came in with an IC50 against Nitric oxide synthase 1 [1] of 4.2 µM.
The molecule `Ic1ccc2[nH]ncc2c1` displayed an IC50 against Nitric oxide synthase 1 [1] of 37 µM.
`Clc1ccc2[nH]ncc2c1` showed an IC50 against Nitric oxide synthase 1 [1] of 59 µM.
With `Nc1ccc2cn[nH]c2c1`, the IC50 at Nitric oxide synthase 1 [4] is above 1000 µM.
`Cn1nc(Br)c2cccc([N+](=O)[O-])c21`: in assay [2], the inhibition came out at 10%.
Molecule `Ic1cccc2[nH]ncc12` had an IC50 at Nitric oxide synthase 1 [1] of 17 µM.
With `Cn1nc2c([N+](=O)[O-])cccc2c1Br`, the inhibition in assay [2] was 7%.
On to `Brc1ccc2[nH]ncc2c1`, for which 72 µM corresponded to half-maximal inhibition against Nitric oxide synthase 1 [1] (IC50).
On to `O=[N+]([O-])c1ccc2cn[nH]c2c1`, for which half-maximal inhibition on Nitric oxide synthase 1 [1] (IC50) was put at 32 µM.
For `O=[N+]([O-])c1cccc2c(Br)n[nH]c12`, in assay [2], the inhibition worked out at 97%. The concentration for half-maximal inhibition (IC50) in assay [3] was determined as 0.29 µM; against Nitric oxide synthase 1 [1], 0.17 µM.
With `Fc1c(F)c(F)c(-c2n[nH]c3c(F)c(F)c(F)c(F)c23)c(F)c1F`, the Activity turned out to be 90% in assay [5], 20% in assay [6] and 58% in assay [7]. Moreover, the inhibition in assay [2] was 80%; in assay [8], “Dose-dependent effect”. Also, it took 400 µM to reach half-maximal inhibition in assay [3] (IC50).
With `Fc1c(F)c(F)c2c(C(F)(F)F)n[nH]c2c1F`, the inhibition in assay [2] is 21%.
For the molecule `CCc1n[nH]c2ccccc12`, the IC50 at Nitric oxide synthase 1 [4] came to 310 µM.
In turn, `Clc1cccc2[nH]ncc12` showed an IC50 against Nitric oxide synthase 1 [1] of 44 µM.
Turning to `Nc1cccc2cn[nH]c12`, the IC50 at Nitric oxide synthase 1 [4] stood at 115 µM.
For the molecule `O=[N+]([O-])c1cccc2[nH]ncc12`, the midpoint of inhibition at Nitric oxide synthase 1 [1], the IC50, lay at 3.1 µM.
As for `Cc1n[nH]c2c1C(=O)CC(C)(C)C2`, the inhibition in assay [2] came to 22%.
With `O=[N+]([O-])c1ccc2c(Cl)n[nH]c2c1`, on Nitric oxide synthase 1 [1], the concentration for half-maximal inhibition (IC50) was found to be 158 µM.
For the molecule `Brc1cccc2[nH]ncc12`, the IC50 on Nitric oxide synthase 1 [1] was 2.4 µM.
On to `Cc1n[nH]c2c(F)c(F)c(F)c(F)c12`, for which the inhibition in assay [2] was 83%.
For the molecule `Fc1c(F)c(F)c2c(-c3ccccc3)n[nH]c2c1F`, the inhibition in assay [2] worked out at 37%.
For `c1ccc2[nH]ncc2c1` [INDAZOLE], the half-inhibitory concentration (IC50) on Nitric oxide synthase 1 [4] was 178 µM.

The record behind these values is ChEMBL document CHEMBL1152545, “Fluorinated indazoles as novel selective inhibitors of nitric oxide synthase (NOS): synthesis and biological evaluation” (Bioorg Med Chem, 2009).
